Measured values as given in ChEMBL document CHEMBL1153560, “In vitro activities of doripenem and six comparator drugs against 423 aerobic and anaerobic bacterial isolates from infected diabetic foot wounds” (2008).
Converted amounts (≈) assume the structure as drawn.

How the values were obtained:
Type in all cases: functional
Prevotella bivia [1] = assay: Antibacterial activity against Prevotella bivia isolated from patient with diabetic foot infection after 44 to 48 hrs by agar dilution method
Summary of the method: (§1)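 CLSI M11-A7 agar dilution: serial twofold drug dilutions made on the test day and added to molten agar. Spots of 10^5 CFU were applied by replicator, with drug-free control plates inoculated before and after each set. Incubation was 44 to 48 h at 37°C in an anaerobic chamber. MIC was the lowest concentration giving no growth or a marked change in growth versus controls.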

Clostridium perfringens = assay: Antibacterial activity against Clostridium perfringens isolated from patient with diabetic foot infection after 44 to 48 hrs by agar dilution method
Summary of the method: (§2)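 Agar dilution per CLSI M11-A7. Twofold drug dilutions made on the test day and added to molten agar. Replicator-applied inoculum of 10^5 CFU/spot. Drug-free control plates inoculated before and after each drug set. Incubation at 37°C for 44 to 48 h, anaerobic chamber. MIC taken as the lowest concentration giving no growth or a marked change in growth versus controls.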

[2] = test system: Anaerocolumna aminovalerica; assay: Antibacterial activity against Clostridium aminovalericum isolated from patient with diabetic foot infection after 44 to 48 hrs by agar dilution method; summary of the method: as §1
Clostridium cadaveris [3] = assay: Antibacterial activity against Clostridium cadaveris isolated from patient with diabetic foot infection after 44 to 48 hrs by agar dilution method; summary of the method: as §1
[Clostridium] innocuum = Antibacterial activity against Clostridium innocuum isolated from patient with diabetic foot infection after 44 to 48 hrs by agar dilution method; summary of the method: as §1
Lacrimispora sphenoides = assay: Antibacterial activity against Clostridium sphenoides isolated from patient with diabetic foot infection after 44 to 48 hrs by agar dilution method; summary of the method: as §1
Cutibacterium acnes = assay: Antibacterial activity against Propionibacterium acnes isolated from patient with diabetic foot infection after 44 to 48 hrs by agar dilution method; summary of the method: as §1
Anaerococcus prevotii [4] = assay: Antibacterial activity against Anaerococcus prevotii isolated from patient with diabetic foot infection after 44 to 48 hrs by agar dilution method; summary of the method: as §1
Anaerococcus tetradius = assay: Antibacterial activity against Anaerococcus tetradius isolated from patient with diabetic foot infection after 44 to 48 hrs by agar dilution method; summary of the method: as §1
Finegoldia magna [5] = assay: Antibacterial activity against Finegoldia magna isolated from patient with diabetic foot infection after 44 to 48 hrs by agar dilution method; summary of the method: as §1
[6] = test system: Peptoniphilus asaccharolyticus; assay: Antibacterial activity against Peptoniphilus asaccharolyticus isolated from patient with diabetic foot infection after 44 to 48 hrs by agar dilution method; summary of the method: as §1
[7] = test system: Peptostreptococcus anaerobius; assay: Antibacterial activity against Peptostreptococcus anaerobius isolated from patient with diabetic foot infection after 44 to 48 hrs by agar dilution method; summary of the method: as §1
Parvimonas micra [8] = assay: Antibacterial activity against Peptostreptococcus micros isolated from patient with diabetic foot infection after 44 to 48 hrs by agar dilution method; summary of the method: as §1
Bacteroides fragilis [9] = assay: Antibacterial activity against Bacteroides fragilis isolated from patient with diabetic foot infection after 44 to 48 hrs by agar dilution method; summary of the method: as §1
Bacteroides caccae [10] = assay: Antibacterial activity against Bacteroides caccae isolated from patient with diabetic foot infection after 44 to 48 hrs by agar dilution method; summary of the method: as §1
Bacteroides ovatus [11] = assay: Antibacterial activity against Bacteroides ovatus isolated from patient with diabetic foot infection after 44 to 48 hrs by agar dilution method; summary of the method: as §1
Bacteroides fragilis [12] = assay: Antibacterial activity against Bacteroides fragilis isolated from patient with diabetic foot infection assessed as percent resistant isolates after 44 to 48 hrs by agar dilution method; summary of the method: as §2
Bacteroides caccae [13] = assay: Antibacterial activity against Bacteroides caccae isolated from patient with diabetic foot infection assessed as percent resistant isolates after 44 to 48 hrs by agar dilution method; summary of the method: as §2
Bacteroides ovatus [14] = assay: Antibacterial activity against Bacteroides ovatus isolated from patient with diabetic foot infection assessed as percent resistant isolates after 44 to 48 hrs by agar dilution method; summary of the method: as §2
[15] = test system: Bacteroides thetaiotaomicron; assay: Antibacterial activity against Bacteroides thetaiotaomicron isolated from patient with diabetic foot infection after 44 to 48 hrs by agar dilution method; summary of the method: as §1
Bacteroides uniformis [16] = assay: Antibacterial activity against Bacteroides uniformis isolated from patient with diabetic foot infection after 44 to 48 hrs by agar dilution method; summary of the method: as §1
Phocaeicola vulgatus = assay: Antibacterial activity against Bacteroides vulgatus isolated from patient with diabetic foot infection after 44 to 48 hrs by agar dilution method; summary of the method: as §1
Parabacteroides merdae [17] = assay: Antibacterial activity against Parabacteroides merdae isolated from patient with diabetic foot infection after 44 to 48 hrs by agar dilution method; summary of the method: as §1
[18] = test system: Porphyromonas asaccharolytica; assay: Antibacterial activity against Porphyromonas asaccharolyticus isolated from patient with diabetic foot infection after 44 to 48 hrs by agar dilution method; summary of the method: as §1
Bacteroides uniformis [19] = assay: Antibacterial activity against Bacteroides uniformis isolated from patient with diabetic foot infection assessed as percent resistant isolates after 44 to 48 hrs by agar dilution method; summary of the method: as §2
[20] = test system: Parabacteroides distasonis; assay: Antibacterial activity against Parabacteroides distasonis isolated from patient with diabetic foot infection assessed as percent resistant isolates after 44 to 48 hrs by agar dilution method; summary of the method: as §2
Parabacteroides merdae [21] = assay: Antibacterial activity against Parabacteroides merdae isolated from patient with diabetic foot infection assessed as percent resistant isolates after 44 to 48 hrs by agar dilution method; summary of the method: as §2
Porphyromonas somerae = assay: Antibacterial activity against Porphyromonas somerae isolated from patient with diabetic foot infection assessed as percent resistant isolates after 44 to 48 hrs by agar dilution method; summary of the method: as §2
Prevotella bivia [22] = assay: Antibacterial activity against Prevotella bivia isolated from patient with diabetic foot infection assessed as percent resistant isolates after 44 to 48 hrs by agar dilution method; summary of the method: as §2
[23] = test system: Anaerocolumna aminovalerica; assay: Antibacterial activity against Clostridium aminovalericum isolated from patient with diabetic foot infection assessed as percent resistant isolates after 44 to 48 hrs by agar dilution method; summary of the method: as §2
Clostridium cadaveris [24] = assay: Antibacterial activity against Clostridium cadaveris isolated from patient with diabetic foot infection assessed as percent resistant isolates after 44 to 48 hrs by agar dilution method; summary of the method: as §2
[25] = test system: Clostridium malenominatum; assay: Antibacterial activity against Clostridium malenominatum isolated from patient with diabetic foot infection assessed as percent resistant isolates after 44 to 48 hrs by agar dilution method; summary of the method: as §2
Anaerococcus prevotii [26] = assay: Antibacterial activity against Anaerococcus prevotii isolated from patient with diabetic foot infection assessed as percent resistant isolates after 44 to 48 hrs by agar dilution method; summary of the method: as §2
Finegoldia magna [27] = assay: Antibacterial activity against Finegoldia magna isolated from patient with diabetic foot infection assessed as percent resistant isolates after 44 to 48 hrs by agar dilution method; summary of the method: as §2
[28] = test system: Peptoniphilus asaccharolyticus; assay: Antibacterial activity against Peptoniphilus asaccharolyticus isolated from patient with diabetic foot infection assessed as percent resistant isolates after 44 to 48 hrs by agar dilution method; summary of the method: as §2
[29] = test system: Peptostreptococcus anaerobius; assay: Antibacterial activity against Peptostreptococcus anaerobius isolated from patient with diabetic foot infection assessed as percent resistant isolates after 44 to 48 hrs by agar dilution method; summary of the method: as §2
Parvimonas micra [30] = assay: Antibacterial activity against Peptostreptococcus micros isolated from patient with diabetic foot infection assessed as percent resistant isolates after 44 to 48 hrs by agar dilution method; summary of the method: as §2

C[C@@H](O)[C@H]1C(=O)N2C(C(=O)O)=C(S[C@@H]3CN[C@H](CNS(N)(=O)=O)C3)[C@H](C)[C@H]12 [DORIPENEM]
MIC50 (Prevotella bivia [1]): 0.06 µg/mL (≈ 0.143 µM)
MIC90 (Prevotella bivia [1]): 0.125 µg/mL (≈ 0.297 µM)
MIC50 (Clostridium perfringens): ≤ 0.015 µg/mL
MIC90 (Clostridium perfringens): 0.03 µg/mL (≈ 0.0713 µM)
MIC50 [2]: 0.06 µg/mL (≈ 0.143 µM)
MIC90 [2]: 1 µg/mL (≈ 2.38 µM)
MIC50 (Clostridium cadaveris [3]): 0.06 µg/mL (≈ 0.143 µM)
MIC90 (Clostridium cadaveris [3]): 1 µg/mL (≈ 2.38 µM)
MIC50 ([Clostridium] innocuum): 0.06 µg/mL (≈ 0.143 µM)
MIC90 ([Clostridium] innocuum): 1 µg/mL (≈ 2.38 µM)
MIC50 (Lacrimispora sphenoides): 0.06 µg/mL (≈ 0.143 µM)
MIC90 (Lacrimispora sphenoides): 1 µg/mL (≈ 2.38 µM)
MIC50 (Cutibacterium acnes): 0.06 µg/mL (≈ 0.143 µM)
MIC90 (Cutibacterium acnes): 0.125 µg/mL (≈ 0.297 µM)
MIC50 (Anaerococcus prevotii [4]): ≤ 0.015 µg/mL
MIC90 (Anaerococcus prevotii [4]): 0.06 µg/mL (≈ 0.143 µM)
MIC50 (Anaerococcus tetradius): ≤ 0.015 µg/mL
MIC90 (Anaerococcus tetradius): 0.06 µg/mL (≈ 0.143 µM)
MIC50 (Finegoldia magna [5]): 0.06 µg/mL (≈ 0.143 µM)
MIC90 (Finegoldia magna [5]): 0.125 µg/mL (≈ 0.297 µM)
MIC50 [6]: ≤ 0.015 µg/mL
MIC90 [6]: 0.06 µg/mL (≈ 0.143 µM)
MIC50 [7]: 0.06 µg/mL (≈ 0.143 µM)
MIC90 [7]: 0.25 µg/mL (≈ 0.595 µM)
MIC50 (Parvimonas micra [8]): 0.06 µg/mL (≈ 0.143 µM)
MIC90 (Parvimonas micra [8]): 0.25 µg/mL (≈ 0.595 µM)
MIC50 (Bacteroides fragilis [9]): 0.25 µg/mL (≈ 0.595 µM)
MIC90 (Bacteroides fragilis [9]): 0.25 µg/mL (≈ 0.595 µM)
MIC50 (Bacteroides caccae [10]): 0.25 µg/mL (≈ 0.595 µM)
MIC90 (Bacteroides caccae [10]): 1 µg/mL (≈ 2.38 µM)
MIC50 (Bacteroides ovatus [11]): 0.25 µg/mL (≈ 0.595 µM)
MIC90 (Bacteroides ovatus [11]): 1 µg/mL (≈ 2.38 µM)
Activity (Bacteroides fragilis [12]): 0%
Activity (Bacteroides caccae [13]): 0%
Activity (Bacteroides ovatus [14]): 0%
MIC50 [15]: 0.25 µg/mL (≈ 0.595 µM)
MIC90 [15]: 1 µg/mL (≈ 2.38 µM)
MIC50 (Bacteroides uniformis [16]): 0.25 µg/mL (≈ 0.595 µM)
MIC90 (Bacteroides uniformis [16]): 1 µg/mL (≈ 2.38 µM)
MIC50 (Phocaeicola vulgatus): 0.25 µg/mL (≈ 0.595 µM)
MIC90 (Phocaeicola vulgatus): 1 µg/mL (≈ 2.38 µM)
MIC50 (Parabacteroides merdae [17]): 0.25 µg/mL (≈ 0.595 µM)
MIC90 (Parabacteroides merdae [17]): 1 µg/mL (≈ 2.38 µM)
MIC50 [18]: ≤ 0.015 µg/mL
MIC90 [18]: 0.03 µg/mL (≈ 0.0713 µM)
Activity (Bacteroides uniformis [19]): 0%
Activity [20]: 0%
Activity (Parabacteroides merdae [21]): 0%
Activity (Porphyromonas somerae): 0%
Activity (Prevotella bivia [22]): 0%
Activity [23]: 0%
Activity (Clostridium cadaveris [24]): 0%
Activity [25]: 0%
Activity (Anaerococcus prevotii [26]): 0%
Activity (Finegoldia magna [27]): 0%
Activity [28]: 0%
Activity [29]: 0%
Activity (Parvimonas micra [30]): 0%
